In ChEMBL document CHEMBL3407350, “Synthesis and anti-hepatitis B virus activity of C4 amide-substituted isosteviol derivatives” (Bioorg Med Chem, 2015):
In brackets after ≈: the same amount, converted by molar mass. Activity calls are given as the source filed them. No cut-off for these calls is given here.

What was measured:
Hepatitis B virus [1] = assay: Antiviral activity against HBV infected in human HepG2(2.2.15) cells assessed as inhibition of surface antigen secretion by EIA; type: functional, organism-based
Summary of the method: (§1)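 HepG2 2.2.15 cells (HepG2 stably carrying a head-to-tail HBV DNA dimer; MEM, 10% FBS, 37 °C, 5% CO2) treated with compound for 3 days; conditioned medium assayed for secreted HBsAg and HBeAg by enzyme immunoassay; mean and SD, n = 3; IC50 taken as 50% inhibitory concentration.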

[2] = Cytotoxicity against human HepG2(2.2.15) cells; type: cell-based; settings: read-out: TC50 (the source's name)
Summary of the method: (§2)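 Cytotoxicity by MTS: HepG2 2.2.15 cells seeded at 4×10^4 cells/ml for 24 h, exposed to serial dilutions 2.5–160 µg/ml for 3 days; four replicates, viability expressed relative to untreated control; TC50 as 50% cytotoxic concentration.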

[3] = Selectivity index, ratio of TC50 for human HepG2(2.2.15) cells to IC50 for HBV infected in human HepG2(2.2.15) cells assessed as inhibition of surface antigen secretion
Summary of the method: (§3)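 Selectivity index computed as TC50 (MTS, HepG2 2.2.15, 3 days) divided by IC50 for HBsAg, HBeAg or virion DNA inhibition in the same cell line.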

[4] = Selectivity index, ratio of TC50 for human HepG2(2.2.15) cells to IC50 for HBV infected in human HepG2(2.2.15) cells assessed as inhibition of viral DNA replication; summary of the method: as §3
Hepatitis B virus [5] = assay: Antiviral activity against HBV infected in human HepG2(2.2.15) cells assessed as inhibition of e antigen secretion by EIA; type: functional, organism-based; summary of the method: as §1
Hepatitis B virus [6] = assay: Antiviral activity against HBV infected in human HepG2(2.2.15) cells assessed as inhibition of viral DNA replication; type: functional, organism-based
Summary of the method: (§4)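 Secreted virion DNA from HepG2 2.2.15 cells after 3 days of compound treatment; HBV DNA isolated from conditioned medium and quantified by SYBR Green real-time PCR (45 cycles, 95 °C 15 s / 58 °C 1 min); mean and SD, n = 3; IC50 as 50% inhibitory concentration.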

[7] = Selectivity index, ratio of TC50 for human HepG2(2.2.15) cells to IC50 for HBV infected in human HepG2(2.2.15) cells assessed as inhibition of e antigen secretion; summary of the method: as §3
[8] = Upregulation of cytoplasmic IkappaBalpha level in human HuH7 cells transfected with pHBV1.2 at 1 to 10 ug/ml after 2 days by Western blotting analysis; type: functional, cell-based; settings: Huh-7
Summary of the method: (§5)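 Huh7 transfected with pHBV1.2 for 2 days, treated 1, 5, 10 µg/ml for 2 further days; nuclear and cytoplasmic fractions by NE-PER; 25 µg protein immunoblotted for p65, p50, phospho-p65 (nuclear, PCNA control) and IκBα (cytoplasmic); three experiments.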

Hepatitis B virus [9] = assay: Antiviral activity against HBV transfected in human HuH7 cells assessed as reduction in LHBsAg protein expression at 1 to 10 ug/ml after 2 days by immunoblot analysis relative to vehicle-treated control; type: functional, organism-based; settings: Huh-7
Summary of the method: (§6)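 Huh7 transfected with pHBV1.2 (Lipofectamine 2000, 2 days), then treated 1, 5, 10 µg/ml for 2 days; whole-cell RIPA lysates, 25 µg protein per lane SDS-PAGE, PVDF immunoblot for LHBsAg, SHBsAg, HBcAg with ECL detection; α-tubulin loading control; compared with vehicle.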

Huh-7 [10] = assay: Reduction of phosphorylated p65 NF-kappaB level in human HuH7 cells transfected with pHBV1.2 at 1 to 10 ug/ml after 2 days by Western blotting analysis; type: functional, cell-based; summary of the method: as §5
[11] = Cytotoxicity against human HepG2(2.2.15) cells at >20 ug/ml after 3 days by MTS assay; type: cell-based; settings: hepg2 2.2.15, 72 h; summary of the method: as §2
Huh-7 [12] = assay: Reduction in NF-kappaB binding to consensus DNA-binding sequence in human HuH7 cells transfected with pHBV1.2 by ESMA analysis; type: functional, cell-based
Hepatitis B virus [13] = assay: Antiviral activity against HBV infected in human HepG2(2.2.15) cells assessed as inhibition of surface antigen secretion after 3 days by EIA; type: functional, organism-based; summary of the method: as §1
Hepatitis B virus [14] = assay: Antiviral activity against HBV transfected in human HuH7 cells assessed as reduction in SHBsAg protein expression at 1 to 10 ug/ml after 2 days by immunoblot analysis relative to vehicle-treated control; type: functional, organism-based; settings: Huh-7; summary of the method: as §6
Hepatitis B virus [15] = assay: Antiviral activity against HBV infected in human HepG2(2.2.15) cells assessed as inhibition of e antigen secretion after 3 days by EIA; type: functional, organism-based; summary of the method: as §1
Hepatitis B virus [16] = assay: Antiviral activity against HBV transfected in human HuH7 cells assessed as reduction in viral DNA replication after 2 days by Southern blot analysis; type: functional, organism-based; settings: Huh-7
Summary of the method: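 Intracellular encapsidated HBV DNA from core particles of pHBV1.2-transfected Huh7 cells treated 2 days; 1.0% agarose, Southern blot with DIG-labeled full-length HBV probe; lamivudine-treated cells as comparison.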

Hepatitis B virus [17] = assay: Reduction of S promoter activity in HBV infected in human HuH7 cells transfected with pS-Luc at 10 ug/ml after 24 hrs by luciferase reporter gene assay; type: functional, organism-based; settings: Huh-7
Summary of the method: (§7)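 Huh7 seeded in 24-well plates 24 h, cotransfected with viral promoter-luciferase construct (Core, S, preS or X; 1 µg/well) plus pHBV1.2 and pRL-SV40 (0.02 µg/well) in serum-free DMEM 24 h; then 2% FBS medium ± 10 µg/ml; firefly normalized to Renilla; n = 3.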

Hepatitis B virus [18] = assay: Antiviral activity against HBV transfected in human HuH7 cells assessed as reduction in HBcAg protein expression at 1 to 10 ug/ml after 2 days by immunoblot analysis relative to vehicle-treated control; type: functional, organism-based; settings: Huh-7; summary of the method: as §6
Hepatitis B virus [19] = assay: Inhibition of Core promoter activity in HBV infected in human HuH7 cells transfected with pCore-Luc at 10 ug/ml after 24 hrs by luciferase reporter gene assay; type: functional, organism-based; settings: Huh-7; summary of the method: as §7
Huh-7 [20] = assay: Antiviral activity against HBV infected in human HuH7 cells transfected with pHBV1.2/p65 expression plasmid at 10 ug/ml after 2 days by RT-PCR analysis; type: functional, cell-based
Summary of the method: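 Huh7 cells cotransfected with pHBV1.2 plus 0.5 or 2.5 µg pCMV-p65 (or empty vector) for 2 days, then exposed to 10 µg/ml for 2 more days; secreted viral particle DNA quantified by real-time PCR; n = 3.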

Hepatitis B virus [21] = assay: Inhibition of NF-kappaB promoter activity in HBV infected in human HuH7 cells transfected with pNF-kappaB-Luc at 10 ug/ml after 24 hrs by luciferase reporter gene assay; type: functional, organism-based; settings: Huh-7
Summary of the method: (§8)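 Huh7 in 24-well plates transfected with pAP1-, pAP2-, pNF-κB- or pISRE-Luc plus pRL-SV40 for 24 h, then treated ± 10 µg/ml; dual-luciferase read-out normalized to Renilla; mean and SD, n = 3.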

Hepatitis B virus [22] = assay: Antiviral activity against HBV infected in human HepG2(2.2.15) cells assessed as inhibition of viral DNA replication by RT-PCR analysis; type: functional, organism-based; summary of the method: as §4
Hepatitis B virus [23] = assay: Reduction of preS promoter activity in HBV infected in human HuH7 cells transfected with pPreS-Luc at 10 ug/ml after 24 hrs by luciferase reporter gene assay; type: functional, organism-based; settings: Huh-7; summary of the method: as §7
Hepatitis B virus [24] = assay: Antiviral activity against HBV transfected in human HuH7 cells assessed as reduction in major S/preS RNA level at 1 to 10 ug/ml after 2 days by Northern blot analysis; type: functional, organism-based; settings: Huh-7
Summary of the method: (§9)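 pHBV1.2-transfected Huh7 (cotransfected pCMV-β for efficiency) treated 1, 5, 10 µg/ml for 2 days; 5 µg total RNA on 1.0% agarose, Northern blot with whole HBV genome probe; GAPDH RNA loading control, β-gal for transfection efficiency.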

Hepatitis B virus [25] = assay: Inhibition of ISRE promoter activity in HBV infected in human HuH7 cells transfected with pISRE-Luc at 10 ug/ml after 24 hrs by luciferase reporter gene assay; type: functional, organism-based; settings: Huh-7; summary of the method: as §8
Hepatitis B virus [26] = assay: Upregulation of AP-1 promoter activity in HBV infected in human HuH7 cells transfected with pAP1-Luc at 10 ug/ml after 24 hrs by luciferase reporter gene assay; type: functional, organism-based; settings: Huh-7; summary of the method: as §8
Hepatitis B virus [27] = assay: Antiviral activity against HBV transfected in human HuH7 cells assessed as reduction in precore/pregenomic RNA level at 1 to 10 ug/ml after 2 days by Northern blot analysis; type: functional, organism-based; settings: Huh-7; summary of the method: as §9
Huh-7 [28] = assay: Inhibition of nuclear p65/p50 NF-kappaB protein expression in human HuH7 cells transfected with pHBV1.2 at 1 to 10 ug/ml after 2 days by Western blotting analysis; type: functional, cell-based; summary of the method: as §5
Hepatitis B virus [29] = assay: Inhibition of AP-2 promoter activity in HBV infected in human HuH7 cells transfected with pAP2-Luc at 10 ug/ml after 24 hrs by luciferase reporter gene assay; type: functional, organism-based; settings: Huh-7; summary of the method: as §8
[30] = Cytotoxicity against HBV-transfected human HuH7 cells up to 160 ug/ml after 3 days by MTS assay; type: cell-based; settings: huh-7, 72 h
Summary of the method: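 Huh7 cells (DMEM, 10% FBS) transfected with HBV plasmid, seeded at 4×10^4 cells/ml for 24 h, treated with 2.5–160 µg/ml serial dilutions for 3 days; viability by MTS read-out, four replicates, relative to untreated control.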

For `C[C@@]12CC[C@@H]3[C@@](CC[C@H]4[C@@]3(C)CCC[C@@]4(C)NC(=O)c3ccc(Cl)cc3)(CC1=O)C2`, the IC50 (Hepatitis B virus [1]) was 20.8 µg/mL (≈ 48.7 µM), the CC50 [2] was 21.6 µg/mL (≈ 50.6 µM) and the “Selectivity Index” value [3] was 1.04.
In the case of `C[C@@]12CC[C@@H]3[C@@](CC[C@H]4[C@@]3(C)CCC[C@@]4(C)NC(=O)c3ccccc3)(CC1=O)C2`, the IC50 (Hepatitis B virus [1]) was 35.6 µg/mL (≈ 90.6 µM), the CC50 [2] was 48.5 µg/mL (≈ 123 µM) and the “Selectivity Index” value [3] was 1.36.
In the case of `CCc1ccc(C(=O)N[C@]2(C)CCC[C@@]3(C)[C@@H]4CC[C@@]5(C)C[C@]4(CC[C@@H]32)CC5=O)cc1`, the “Selectivity Index” value [4] was 1.89, the IC50 (Hepatitis B virus [1]) was 5.57 µg/mL (≈ 13.2 µM) and the IC50 (Hepatitis B virus [5]) was 7.38 µg/mL (≈ 17.5 µM). The IC50 (Hepatitis B virus [6]) was 11.2 µg/mL (≈ 26.6 µM), the CC50 [2] was 21.2 µg/mL (≈ 50.3 µM) and the “Selectivity Index” value [7] was 2.87. For the same molecule, the “Selectivity Index” value [3] was 3.8.
With `O=c1[nH]cc(F)c(=O)[nH]1` [FLUOROURACIL] the CC50 [2] was 6.12 µg/mL (≈ 47 µM).
In the case of `CCCC(=O)N[C@]1(C)CCC[C@@]2(C)[C@@H]3CC[C@@]4(C)C[C@]3(CC[C@@H]21)CC4=O`, the “Selectivity Index” value [4] was 11.41, the IC50 (Hepatitis B virus [1]) was 10.4 µg/mL (≈ 28.8 µM) and the Activity [8] was “Active”. For the same molecule, the Activity (Hepatitis B virus [9]) was “Active”, the IC50 (Hepatitis B virus [5]) was 11.2 µg/mL (≈ 31 µM) and the IC50 (Hepatitis B virus [6]) was 5.76 µg/mL (≈ 16 µM). The Activity (Huh-7 [10]) was “Active”, the Activity [11] was “Toxic” and the Activity (Huh-7 [12]) was “Dose-dependent effect”. For the same molecule, the CC50 [2] was 65.7 µg/mL (≈ 183 µM), the inhibition (Hepatitis B virus [13]) was “Dose-dependent effect” and the Activity (Hepatitis B virus [14]) was “Active”. The inhibition (Hepatitis B virus [15]) was “Dose-dependent effect”, the Activity (Hepatitis B virus [16]) was “Dose-dependent effect” and the Activity (Hepatitis B virus [17]) was “Active”. The Activity (Hepatitis B virus [18]) was “Active”, the inhibition (Hepatitis B virus [19]) was “inactive” and the Activity (Huh-7 [20]) was “inactive”. The inhibition (Hepatitis B virus [21]) was “Active”, the inhibition (Hepatitis B virus [22]) was “Dose-dependent effect” and the Activity (Hepatitis B virus [23]) was “Active”. The Activity (Hepatitis B virus [24]) was “Active”, the inhibition (Hepatitis B virus [25]) was “inactive” and the Activity (Hepatitis B virus [26]) was “Active”. For the same molecule, the Activity (Hepatitis B virus [27]) was “Active”, the inhibition (Huh-7 [28]) was “Active” and the inhibition (Hepatitis B virus [29]) was “inactive”. For the same molecule, the Activity [30] was “Non-toxic”, the “Selectivity Index” value [7] was 5.89 and the “Selectivity Index” value [3] was 6.34.
With `Nc1ccn([C@@H]2CS[C@H](CO)O2)c(=O)n1` [LAMIVUDINE] the “Selectivity Index” value [4] was 5, the IC50 (Hepatitis B virus [1]) was 49.1 µg/mL (≈ 214 µM) and the IC50 (Hepatitis B virus [6]) was 41 µg/mL (≈ 179 µM). The CC50 [2] was 205 µg/mL (≈ 894 µM) and the “Selectivity Index” value [3] was 4.17.
With `C[C@@]12CC[C@@H]3[C@@](CC[C@H]4[C@@]3(C)CCC[C@@]4(C)NC(=O)c3ccc(I)cc3)(CC1=O)C2` the CC50 [2] was 10.5 µg/mL (≈ 20.3 µM).
